Test results: ChEMBL document CHEMBL3763129 (Bioorg Med Chem Lett, 2016)
Active and inactive are the calls of the source. No cut-off for these calls is given here.

Experiments:
ASPC1 [1] = experiment: Antiproliferative activity against human AsPC1 cells assessed as cell viability at 0.01 to 10 uM after 48 and 72 hrs by MTS assay; type: functional, cell-based
[2] = Cytotoxicity against human MCF10A cells assessed as cell viability at 10 uM after 48 hrs by MTS assay; type: cell-based; settings: mcf-10a
MIA PaCa-2 [3] = experiment: Antiproliferative activity against human MIAPaCa2 cells assessed as cell viability at 0.01 to 10 uM after 48 and 72 hrs by MTS assay; type: functional, cell-based
[4] = biological target: T1, Calmodulin/Proto-oncogene tyrosine-protein kinase Src (Homo sapiens) (UniProt P12931+P0DP23); experiment: Inhibition of human CaM/Src kinase SH2 domain interaction assessed as apparent association of CaM-Src kinase SH2 domain at 10 fold excess compound concentration by isothermal titration calorimetry; type: protein assay
Method in brief: (§1)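 ITC at 27°C: SH2 (0.02mM) premixed with compound in DMSO in cell, titrated with CaM (0.2mM, DMSO matched), 20µl per injection, 300 s spacing; both proteins dialyzed overnight in 10mM Bis-Tris pH6.5, 50mM NaCl, 1mM CaCl2, 0.1mM TCEP; recombinant proteins from E. coli, SUMO tag removed.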

ASPC1 [5] = experiment: Antiproliferative activity against human AsPC1 cells assessed as cell viability at 10 uM after 48 hrs by MTS assay; type: functional, cell-based
[6] = biological target: Calmodulin-1 (Homo sapiens) (UniProt P0DP23); experiment: Binding affinity to human calmodulin by isothermal titration calorimetry
BXPC-3 [7] = experiment: Antiproliferative activity against human BxPC3 cells assessed as cell viability at 0.01 to 10 uM after 48 and 72 hrs by MTS assay; type: functional, cell-based
[8] = Cytotoxicity against human MCF10A cells assessed as cell viability at 0.01 to 10 uM after 48 and 72 hrs by MTS assay; type: cell-based; settings: mcf-10a
BXPC-3 [9] = experiment: Antiproliferative activity against human BxPC3 cells assessed as cell viability at 10 uM after 48 hrs by MTS assay; type: functional, cell-based
MIA PaCa-2 [10] = experiment: Antiproliferative activity against human MIAPaCa2 cells assessed as cell viability at 10 uM after 48 hrs by MTS assay; type: functional, cell-based
[11] = biological target: Proto-oncogene tyrosine-protein kinase Src (Homo sapiens) (UniProt P12931); experiment: Binding affinity to Src kinase SH2 domain (unknown origin) at 25 uM by STD-NMR spectroscopy
Method in brief: (§2)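 STD-NMR on recombinant SH2 (SUMO-fusion expressed in E. coli Rosetta2, Ni-purified, tag cleaved) in 100% D2O with trace DMSO-d6; 50 ms Gaussian saturation pulse, saturation and delay times 5.0 s, 16 scans with 720 averages; ligand/protein ratio 5:1 or 20:1 depending on compound.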

[12] = biological target: T1, Calmodulin/Proto-oncogene tyrosine-protein kinase Src (Homo sapiens); experiment: Inhibition of human CaM/Src kinase SH2 domain interaction assessed as apparent association of CaM-Src kinase SH2 domain at 25 fold excess compound concentration by isothermal titration calorimetry; type: protein assay; method in brief: as §1
[13] = biological target: Proto-oncogene tyrosine-protein kinase Src (Homo sapiens) (UniProt P12931); experiment: Binding affinity to Src kinase SH2 domain (unknown origin) at 100 uM by STD-NMR spectroscopy; method in brief: as §2
MIA PaCa-2 [14] = experiment: Cytotoxicity against human MIAPaCa2 cells at 1 to 50 uM after 8 days by CellTiter Glo assay; type: functional, cell-based
Method in brief: (§3)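 3D microtumors: 10K MiaPaCa-2 cells in ice-cold HuBiogel (3 mg/ml), 2 mm beads polymerized 5 min at 37C, cultured up to 14 days in DMEM/10% FBS; compound 1–50 µM added every other day (final 5% FBS, 0.5% DMSO); media or DMSO controls; day 1, 7, 14 Calcein-AM (1.0µM) live imaging; proliferation by CellTiter Glo relative to DMSO; 6–8 beads/group.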

MIA PaCa-2 [15] = experiment: Cytotoxicity against human MIAPaCa2 cells at 1 to 50 uM after 8 days by calcein-AM staining based fluorescence analysis; type: functional, cell-based; method in brief: as §3

| Compound | Activity (ASPC1 [1]) | Activity [2] | Activity (MIA PaCa-2 [3]) | Ka [4] [×10⁶ /M] | Activity (ASPC1 [5]) | Activity [6] | Activity (BXPC-3 [7]) | Activity [8] | Activity (BXPC-3 [9]) | Activity (MIA PaCa-2 [10]) | Activity [11] | Ka [12] [×10⁶ /M] | Activity [13] | Activity (MIA PaCa-2 [14]) | Activity (MIA PaCa-2 [15]) |
| --- | --- | --- | --- | --- | --- | --- | --- | --- | --- | --- | --- | --- | --- | --- | --- |
| O=C(Nc1ccc(C(=O)O)cc1)Nc1ccc(-c2nc(N3CCOCC3)nc(N3CCOCC3)n2)cc1 | Active | Toxic | Active | 2.49 | Active | inactive | Active | Toxic | Active | Active | Active | – | – | – | – |
| OC[C@@H]1O[C@H](n2cnc3c(NCc4ccco4)ncnc32)[C@H](O)[C@@H]1O | Active | Toxic | Active | – | Active | inactive | Active | Toxic | Active | Active | – | 2.03 | Active | – | – |
| COc1ccc(-c2n[nH]c(NC(=O)c3cccc(S(=O)(=O)N4CCc5ccccc54)c3)n2)cc1 | – | Toxic | – | – | Active | – | – | – | Active | Active | – | – | – | – | – |
| N#Cc1ccc(Cc2cnc(NC(=O)CCc3ccc4c(c3)OCO4)s2)cc1 | – | Toxic | – | – | Active | – | – | – | Active | Active | – | – | – | – | – |
| Cc1nc2ccccn2c1-c1csc(Nc2ccc(C(=O)O)cc2)n1 | – | Toxic | – | – | Active | inactive | – | – | Active | Active | – | – | – | – | – |
| Cc1ccc(Cc2cnc(NC(=O)c3ccc(-n4ccnc4)cc3)s2)cc1 | – | – | – | – | Active | – | – | – | Active | Active | – | – | – | – | – |
| O=C1COc2ccc(C(=O)/C=C/c3cc(F)cc4c3OCOC4)cc2N1 | – | Toxic | – | – | Active | inactive | – | – | Active | Active | – | – | – | Active | Active |
| CC/C(=C(\c1ccccc1)c1ccc(OCCN(C)C)cc1)c1ccccc1 | – | – | – | – | Active | – | – | – | Active | Active | – | – | – | – | – |
